Data taken from ChEMBL document CHEMBL2406946 (Bioorg Med Chem, 2013).

Experiments:
[1] = Induction of nitric oxide release at 10^-4 M after 1 hr by Griess assay in presence of L-cysteine relative to control; format: physicochemical; details: 100 µM
Outline: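 Thiol-triggered NO release: compounds at final 10^-4 M incubated 1 h at 37 °C with L-cysteine. 1 mL of mixture treated with Griess reagent (sulfanilamide, N-naphthylethylenediamine dihydrochloride, phosphoric acid), held 10 min at room temperature, absorbance read at 540 nm. Percent NO released relative to a theoretical maximum of 1 mol NO/mol compound. Sodium nitroprusside served as positive control.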

[2] = target: Aldo-keto reductase family 1 member B1 (Bos taurus, UniProt P16116); test: Inhibition of bovine lens aldose reductase using DL-glyceraldehyde as substrate assessed as NADPH oxidation measured for 10 mins by spectrophotometric analysis
Outline: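 Aldose reductase isolated from bovine lens (enzyme at 750 µg/mL protein) in 50 mM PBS pH 6.2 with β-mercaptoethanol, Li2SO4 and NADPH, compounds across a 0.1–10 range. Reaction started with DL-glyceraldehyde. Fall in NADPH absorbance at 340 nm followed for 10 min.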

[3] = target: Aldo-keto reductase family 1 member B1 (Bos taurus) (UniProt P16116); test: Ratio of quercetin IC50 to compound iC50 for bovine lens aldose reductase
[4] = target: Aldo-keto reductase family 1 member B1 (Bos taurus) (UniProt P16116); test: Ratio of 4-(5-hydroxy-4-oxo-2-phenyl-4H-chromen-7-yloxy)butyl nitrate IC50 to compound IC50 for bovine lens aldose reductase

SMILES	Activity [1]	IC50 [2]	Ratio IC50 [3]	Ratio IC50 [4]
CCOc1cc(O)c2c(=O)cc(-c3ccc4c(c3)OCCO4)oc2c1		1190 nM		
CCCCCCOc1cc(O)c2c(=O)cc(-c3ccc(O)c(O)c3)oc2c1		1810 nM		
CCCCOc1cc(O)c2c(=O)cc(-c3ccc(O)c(O)c3)oc2c1		769 nM		
CCCCCCOc1cc(O)c2c(=O)cc(-c3ccc4c(c3)OCCO4)oc2c1		1710 nM		
CCCCCCOC(=O)COc1cc(O)c2c(=O)cc(-c3ccc4c(c3)OCCO4)oc2c1		2830 nM		
O=c1cc(-c2ccc(O)c(O)c2)oc2cc(O)cc(O)c12 [LUTEOLIN]		754 nM		
O=C(COc1cc(O)c2c(=O)cc(-c3ccc4c(c3)OCCO4)oc2c1)OCCCCCCO[N+](=O)[O-]	1.14%	1300 nM		
CCCCOc1cc(O)c2c(=O)cc(-c3ccc4c(c3)OCCO4)oc2c1		1250 nM		
CCOc1cc(O)c2c(=O)cc(-c3ccc(O)c(O)c3)oc2c1		604 nM		

Now those with a lower IC50 [2], led by results:

Activity [1]	IC50 [2]	Ratio IC50 [3]	Ratio IC50 [4]	SMILES
2.345%	472 nM			O=c1cc(-c2ccc(O)c(O)c2)oc2cc(OCCCCO[N+](=O)[O-])cc(O)c12
1.018%	445 nM			O=C(COc1cc(O)c2c(=O)cc(-c3ccc4c(c3)OCCO4)oc2c1)OCCO[N+](=O)[O-]
1.07%	168 nM			O=c1cc(-c2ccc(O)c(O)c2)oc2cc(OCCO[N+](=O)[O-])cc(O)c12
	506 nM			CCOC(=O)COc1cc(O)c2c(=O)cc(-c3ccc4c(c3)OCCO4)oc2c1
	523 nM			CCCCOC(=O)COc1cc(O)c2c(=O)cc(-c3ccc4c(c3)OCCO4)oc2c1
4.637%	491 nM			O=c1cc(-c2ccc(O)c(O)c2)oc2cc(OCCCCCCO[N+](=O)[O-])cc(O)c12
1.328%	445 nM			O=c1cc(-c2ccc3c(c2)OCCO3)oc2cc(OCCCCCCO[N+](=O)[O-])cc(O)c12
1.351%	491 nM			O=C(COc1cc(O)c2c(=O)cc(-c3ccc4c(c3)OCCO4)oc2c1)OCCCCO[N+](=O)[O-]
2.111%	99 nM	28.5		O=c1cc(-c2ccc3c(c2)OCCO3)oc2cc(OCCO[N+](=O)[O-])cc(O)c12
2.813%	127 nM		2.3	O=c1cc(-c2ccc3c(c2)OCCO3)oc2cc(OCCCCO[N+](=O)[O-])cc(O)c12
